PMC2099187 (The Journal of Cell Biology, 2007)
“Also recorded” adds a separate entry of the source. Where a SMILES comes first, the peptide text is derived from it.

Columns and labels:
[1] = biological target: T1, recombinant human (rh) ECE-1 (Homo sapiens, UniProt P42892); experiment: Peptide degradation by rhECE-1; format: biochemical; settings: for Degradation of peptide by 83 nM rhECE-1 at pH 5.5 or 7.4: 50 mM MES-KOH pH 5.5 or 50 mM Tris-HCl pH 7.4, up to 480 min
T1 sequence (P42892 1-770): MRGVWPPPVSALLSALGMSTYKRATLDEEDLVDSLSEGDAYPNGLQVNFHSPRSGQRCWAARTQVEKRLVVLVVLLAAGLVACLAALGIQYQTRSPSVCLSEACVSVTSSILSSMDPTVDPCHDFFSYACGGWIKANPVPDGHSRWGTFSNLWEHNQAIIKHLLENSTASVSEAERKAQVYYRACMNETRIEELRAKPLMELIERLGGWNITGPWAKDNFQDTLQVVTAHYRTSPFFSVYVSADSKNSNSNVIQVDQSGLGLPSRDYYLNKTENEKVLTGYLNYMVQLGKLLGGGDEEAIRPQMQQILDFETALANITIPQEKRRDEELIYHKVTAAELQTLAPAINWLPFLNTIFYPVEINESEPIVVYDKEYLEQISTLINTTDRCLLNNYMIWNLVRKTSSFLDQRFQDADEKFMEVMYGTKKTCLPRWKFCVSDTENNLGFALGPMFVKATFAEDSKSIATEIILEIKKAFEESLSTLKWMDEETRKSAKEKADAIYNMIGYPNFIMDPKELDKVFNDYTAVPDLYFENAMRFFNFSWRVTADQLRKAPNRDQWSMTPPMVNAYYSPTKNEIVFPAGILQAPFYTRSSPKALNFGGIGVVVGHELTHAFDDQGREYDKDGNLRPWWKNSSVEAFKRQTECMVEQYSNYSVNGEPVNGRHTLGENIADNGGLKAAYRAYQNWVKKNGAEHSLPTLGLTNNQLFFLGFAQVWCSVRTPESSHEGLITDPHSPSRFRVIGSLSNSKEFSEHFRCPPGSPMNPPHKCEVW
Method in brief: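 Where used, the ECE-1 inhibitor (100 μM) was preincubated with enzyme on ice for 30 min at matching pH before substrate was added. Products were resolved by reversed-phase HPLC and identified by MALDI TOF/TOF mass spectrometry.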

[2] = test system: HEK cells; experiment: BK-induced Ca2+ signaling, desensitization and resensitization; format: cell-based, human; settings: SM-19712 10 μM; for Effect on response to a single BK challenge ([Ca2+]i): BK 100 nM, thiorphan 1 μM, phosphoramidon 1 μM
Method in brief: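 HEK cells with native B2R were loaded with Fura-2AM and [Ca2+]i read at 37°C, on coverslips or in suspension. Cells were preincubated with BK 100 nM or vehicle (10 min, 37°C), washed, recovered 0–120 min, then rechallenged with BK 100 nM. SM-19712 10 μM, bafilomycin A1 0.15 or 1 μM, or DMSO was preincubated 20–60 min and kept in buffers throughout.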

[3] = test system: HEK-CLR-RAMP1 cells; experiment: Endocytosis and degradation of internalized 125I-His8-CGRP; format: cell-based, human; settings: 30 min after internalization; SM-19712 10 μM, bafilomycin A1 0.15 or 1 μM
[4] = test system: HEK-CLR-RAMP1+βARR2-GFP cells; experiment: Trafficking and colocalization of β-arrestin2-GFP and CLR/RAMP1; format: cell-based, human; settings: recovery up to 4 h in CGRP-free medium
Method in brief: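 HEK-CLR-RAMP1 cells transiently transfected with β-arrestin2-GFP had surface CLR (HA11) and RAMP1 (Myc) labelled. Cells were given CGRP (2 min to 1 h), washed, and recovered in CGRP-free medium for 1–4 h. SM-19712 10 μM, bafilomycin A1 0.15 or 1 μM, or DMSO was preincubated 20–60 min and kept throughout. After PFA fixation and confocal imaging, β-arrestin2/CLR endosomal colocalization coefficient was measured at 4 h recovery.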

[5] = test system: HEK-CLR-RAMP1 cells; experiment: CGRP-induced Ca2+ signaling, desensitization and resensitization; format: cell-based, human
Method in brief: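 HEK-CLR-RAMP1 cells were loaded with Fura-2AM; [Ca2+]i read at 37°C. Single challenge used CGRP 30 nM. For desensitization/resensitization: CGRP 100 nM or vehicle (1 h, 37°C), wash, 0–6 h recovery, CGRP 30 nM rechallenge. Variants: SM-19712 10 μM (20–60 min preincubation, kept throughout); ECE-1 or non-targeting siRNA pools, 72 h; transient ECE-1a-d-GFP. Response given as % of vehicle-treated cells, n ≥ 3.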

[6] = test system: SK-N-MC cells; experiment: CGRP-induced Ca2+ signaling, desensitization and resensitization; format: cell-based, human; settings: challenge 100 nM
Method in brief: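 SK-N-MC cells (endogenous CLR/RAMP1) were loaded with Fura-2AM for [Ca2+]i at 37°C. Single challenge used CGRP 100 nM. Desensitization: CGRP 100 nM or vehicle (1 h, 37°C), wash, CGRP-free recovery (4 h for resensitization), then CGRP 100 nM rechallenge. SM-19712 10 μM or DMSO was preincubated 20–60 min and kept throughout. Response was expressed as % of vehicle-treated cells.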

[7] = test system: HEK-CLR-RAMP1 cells expressing ECE-1c-HSV; experiment: Cell surface ECE-1c-HSV by flow cytometry; format: cell-based, human; settings: CGRP 100 nM, 30 min, 37°C
Method in brief: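 HEK-CLR-RAMP1 cells transiently expressing ECE-1c-HSV were bound with goat anti-HSV (1 h, 4°C), washed, and exposed to CGRP 100 nM or vehicle (30 min, 37°C). They were then stained with FITC anti-goat (1:200, 1 h, 4°C) and analysed by flow cytometry. Secondary-only background was subtracted; surface signal was expressed relative to 4°C cells (100%).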

[8] = biological target: CLR/RAMP1 (Rattus norvegicus, UniProt Q63118+Q9JJ74); experiment: pH dependency of 125I-CGRP binding to CLR/RAMP1 membranes; settings: pH 5.5, relative to pH 7.5 (100%)
[9] = test system: rhECE-1; experiment: rhECE-1; settings: human, 37°C, up to 720 min
[10] = test system: HEK-AT1AR cells; experiment: Resensitization of ATII-induced Ca2+ signaling; format: cell-based, human; settings: ATII 100 nM 1 h 37°C, wash, 2 h recovery, challenge 100 nM; unpublished data; mean ± SE
Method in brief: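 HEK-AT1AR cells were exposed to ATII (100 nM) or vehicle for 1 h at 37°C, washed, and allowed to recover in agonist-free medium at 37°C. They were then rechallenged with ATII (100 nM) while [Ca2+]i was measured. The [Ca2+]i change is expressed as % of the vehicle-pretreated response. Inhibitor (10 μM) or DMSO was preincubated 20–60 min and kept in buffers throughout. Mean ± SE, n ≥ 3.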

[11] = peptide 250 μM, rhECE-1 83 nM, 37°C, HPLC

Sequence of CLR/RAMP1 (Q63118 24-464): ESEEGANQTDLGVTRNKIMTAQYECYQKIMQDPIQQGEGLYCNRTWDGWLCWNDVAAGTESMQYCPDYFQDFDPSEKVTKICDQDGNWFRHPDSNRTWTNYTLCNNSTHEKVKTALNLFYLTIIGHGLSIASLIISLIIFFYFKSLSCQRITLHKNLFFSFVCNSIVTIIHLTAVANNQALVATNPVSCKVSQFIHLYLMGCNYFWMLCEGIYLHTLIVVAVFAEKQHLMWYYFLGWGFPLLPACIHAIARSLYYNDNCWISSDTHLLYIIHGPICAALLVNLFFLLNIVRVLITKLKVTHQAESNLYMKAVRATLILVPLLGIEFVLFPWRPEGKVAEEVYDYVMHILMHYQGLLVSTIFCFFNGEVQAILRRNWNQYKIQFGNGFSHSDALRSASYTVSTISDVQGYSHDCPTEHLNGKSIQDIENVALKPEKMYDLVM
Sequence of CLR/RAMP1 (Q9JJ74 27-148): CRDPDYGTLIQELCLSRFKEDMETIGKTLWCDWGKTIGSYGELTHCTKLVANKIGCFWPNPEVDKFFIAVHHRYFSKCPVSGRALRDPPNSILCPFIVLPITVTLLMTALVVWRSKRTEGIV

Q: Which “Degradation of peptide by 83 nM rhECE-1 at pH 5.5 or 7.4” value (shortened to “Degradation … at pH 5.5 or 7.4”) [1, 11] does the source give for `NC(N)=NCCC[C@H](NC(=O)[C@H](Cc1ccccc1)NC(=O)[C@@H]1CCCN1C(=O)[C@H](CO)NC(=O)[C@H](Cc1ccccc1)NC(=O)CNC(=O)[C@@H]1CCCN1C(=O)[C@@H]1CCCN1C(=O)[C@@H](N)CCCN=C(N)N)C(=O)O` [BK, bradykinin] (H-RPPGFSPFR-OH) here?
A: The value was “degraded BK at pH 5.5 and 7.4”.

Q: What about the “pH dependence of the rate of degradation by rhECE-1” value ([1]; rhECE-1 83 nM, pH 5.5 versus pH 7.4, 37°C, HPLC) of the same compound?
A: The value was “faster at pH 5.5”.

Q: Which results are given for `CO/C1=C\C(C)=C\[C@@H](C)[C@@H](O)[C@@H](C)C/C(C)=C/C=C/[C@H](OC)[C@@H]([C@@H](C)[C@@H](O)[C@H](C)[C@@]2(O)C[C@@H](O)[C@H](C)[C@@H](C(C)C)O2)OC1=O` [bafilomycin A1]?
A: Effect on desensitization of BK-induced Ca2+ signaling ([2]; bafilomycin A1 0.15 or 1 μM): had no effect; Effect on resensitization of BK-induced Ca2+ signaling ([2]; bafilomycin A1 0.15 or 1 μM, 0–120 min recovery): had no effect; Effect on degradation of internalized 125I-His8-CGRP [3]: prevented degradation; Effect on localization of CLR (RAMP1) and β-arrestin2 during recovery [4]: caused retention of CLR, RAMP1, and β-arrestin2 in endosomes for up to 4 h recovery

Q: `CC(C)C[C@H](NP(=O)(O)O[C@@H]1O[C@@H](C)[C@H](O)[C@@H](O)[C@H]1O)C(=O)N[C@@H](Cc1c[nH]c2ccccc12)C(=O)O` [phosphoramidon] was tested. Which “Effect on response to a single BK challenge ([Ca2+]i)” value [2] did it give?
A: Its value is “did not affect responses to a single BK challenge”.

Q: With `O=C(O)CNC(=O)C(CS)Cc1ccccc1` (centres unmarked) [thiorphan] as the compound, how does the “Effect on response to a single BK challenge ([Ca2+]i)” value [2] read?
A: The value was “did not affect responses to a single BK challenge”.

Q: Calcitonin gene-related peptide [CGRP] was tested. Which “Desensitization of CGRP-induced Ca2+ signals by preincubation with agonist” value ([5]; CGRP 100 nM 1 h 37°C, 0 h recovery, challenge 30 nM) did it give?
A: The value was “complete desensitization”.

Q: What about the “Resensitization of responses to CGRP in cells with active ECE-1” value ([5]; CGRP 100 nM 1 h, wash, 0–6 h recovery, challenge 30 nM) of the same compound?
A: The value was “fully resensitized at 4–6 h recovery”.

Q: What about the “Resensitization of CGRP-induced Ca2+ signaling, HEK cells expressing CLR/RAMP1 alone (control)” value ([5]; after 2 h recovery, mean ± SE) of the same compound?
A: The value was 33 ± 2%.

Q: What about the “Resensitization of CGRP-induced Ca2+ signaling, cells overexpressing ECE-1c” value ([5]; at 2 h recovery, mean ± SE) of the same compound?
A: The value was 75 ± 5%.

Q: And the “Desensitization of responses to CGRP by preincubation with agonist” value ([6]; CGRP 100 nM 1 h 37°C)?
A: The value was “completely desensitized”.

Q: What about the “Resensitization of responses to CGRP” value ([6]; after 4 h recovery, mean ± SE) of the same compound?
A: Its value is 54 ± 5%.

Q: And the “Effect on constitutive endocytosis of ECE-1c-HSV (cell surface ECE-1c)” value [7]?
A: Its value is “did not affect this endocytosis”.

Q: What about the “Bonds hydrolysed by rhECE-1 (major products separated by HPLC)” value ([1]; pH 5.5, products CGRP[15–26], CGRP[27–37], CGRP[1–24], CGRP[1–26]) of the same compound?
A: Its value is “Gly^14-Leu^15, Lys^24-Asp^25, and Asn^26-Phe^27”.

Q: And the “Degradation of peptide by rhECE-1 at endosomal pH 5.5” value ([1]; peptide 250 μM, rhECE-1 83 or 415 nM, 37°C, 50 mM MES-KOH pH 5.5, 0–720 min, reversed-phase HPLC)?
A: Its value is “degraded CGRP in a concentration-dependent manner”.

Q: And the “Degradation of peptide by rhECE-1 at extracellular fluid pH 7.4” value ([1]; peptide 250 μM, rhECE-1, 37°C, 50 mM Tris-HCl pH 7.4, reversed-phase HPLC)?
A: Its value is “minimal”.

Q: What about the “Peptide bound to CLR/RAMP1 at endosomal pH 5.5” value [8] of the same compound?
A: The value was ~20%.

Q: For “SCNTATCVTHRLAGLLSRSGGVVKDNFVPTNVGSEAF-NH2”, which cleaved bond [9] is on record?
A: The cleaved bond was “Gly14-Leu15, major; also recorded: Lys24-Asp25, major; also recorded: Asn26-Phe27, major”.

Q: For “angiotensin (AT) I (DRVYIHPFHL; Angiotensin-1; UniProt P01019 25-34, looked up) [ATI]”, which “Degradation … at pH 5.5 or 7.4” value [1, 11] is on record?
A: The value was “degraded ATI under the same conditions”.

Q: How did the “Degradation … at pH 5.5 or 7.4” value [1, 11] turn out when “angiotensin II (DRVYIHPF; Angiotensin-2; UniProt P01019 25-32, looked up) [ATII]” was run?
A: Its value is “no detectable degradation at up to 480 min”.

Q: For angiotensin II [ATII], which “Resensitization of ATII-induced Ca2+ signaling at 2 h” value [10] is on record?
A: Its value is 96 ± 3%.
